Laboratory results from ChEMBL document CHEMBL1124161, “4-Hydroxy-3-quinolinecarboxamides with antiarthritic and analgesic activities” (J Med Chem, 1988).
Activity calls are given as the source filed them. No cut-off for these calls is given here.

Legend:
[1] = target: T1, Cyclooxygenase (Bos taurus, UniProt O62664+O62698); assay: Inhibition of bovine Prostaglandin G/H synthase in seminal vesicle microsomes in vitro
T1 sequence (O62664 whole entry): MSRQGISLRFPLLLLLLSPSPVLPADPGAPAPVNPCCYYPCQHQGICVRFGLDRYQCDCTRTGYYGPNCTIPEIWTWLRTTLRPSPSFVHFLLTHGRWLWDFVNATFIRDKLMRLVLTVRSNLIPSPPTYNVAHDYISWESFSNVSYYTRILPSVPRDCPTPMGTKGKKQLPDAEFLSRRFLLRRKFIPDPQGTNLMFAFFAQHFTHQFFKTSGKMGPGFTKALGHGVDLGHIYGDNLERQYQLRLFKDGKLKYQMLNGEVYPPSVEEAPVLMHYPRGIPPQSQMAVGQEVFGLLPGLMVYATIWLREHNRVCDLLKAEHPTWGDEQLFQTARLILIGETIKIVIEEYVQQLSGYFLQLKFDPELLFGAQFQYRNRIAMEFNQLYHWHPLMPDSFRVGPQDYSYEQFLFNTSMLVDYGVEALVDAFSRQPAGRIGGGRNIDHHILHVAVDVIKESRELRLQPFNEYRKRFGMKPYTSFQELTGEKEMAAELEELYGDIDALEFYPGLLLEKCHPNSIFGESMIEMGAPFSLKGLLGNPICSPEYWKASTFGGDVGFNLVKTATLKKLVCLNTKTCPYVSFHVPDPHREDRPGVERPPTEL
T1 sequence (O62698 whole entry): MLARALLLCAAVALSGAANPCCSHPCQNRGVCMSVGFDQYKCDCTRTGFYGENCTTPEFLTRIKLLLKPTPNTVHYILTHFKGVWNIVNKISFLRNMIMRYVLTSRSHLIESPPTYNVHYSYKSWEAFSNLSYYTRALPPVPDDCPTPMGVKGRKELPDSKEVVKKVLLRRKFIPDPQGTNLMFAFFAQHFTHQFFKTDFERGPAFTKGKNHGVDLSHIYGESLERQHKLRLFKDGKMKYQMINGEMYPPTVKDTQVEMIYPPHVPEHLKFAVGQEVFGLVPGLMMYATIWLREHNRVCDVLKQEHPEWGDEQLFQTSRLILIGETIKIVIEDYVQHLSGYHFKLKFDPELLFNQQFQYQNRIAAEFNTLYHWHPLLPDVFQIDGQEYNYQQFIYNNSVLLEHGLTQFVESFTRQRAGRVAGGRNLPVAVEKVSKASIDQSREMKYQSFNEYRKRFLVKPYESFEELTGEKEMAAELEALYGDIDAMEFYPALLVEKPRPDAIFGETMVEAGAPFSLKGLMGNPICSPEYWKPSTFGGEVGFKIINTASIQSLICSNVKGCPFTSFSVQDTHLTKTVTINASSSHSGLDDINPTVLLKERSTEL

[2] = tested on: Rattus norvegicus; assay: Anti-arthritis activity against adjuvant-induced arthritis in rats after peroral administration; type: functional
In short: (§1)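 Groups of five male Lewis rats, 40–50 days old, given intraplantar injection in right hind paw of 0.6 mg Mycobacterium butyricum in 0.1 mL Bayol 55. Drug given in food from adjuvant day to day 17. Injected and noninjected hind paw volumes measured day 17 against normal controls. ED50 by least-squares curve fitting or Litchfield–Wilcoxon probit.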

[3] = tested on: Rattus norvegicus; assay: Ulcerogenic effect after oral administration (gastric ulcer); type: functional
In short: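 Groups of eight female rats (120–150 g), fasted 24 h, dosed orally; killed 7 h later and stomachs scored. Ulceration index = (mean ulcer degree × rats with ulcers / number of rats) × 100, ulcers being scores above 0.5. ED100 (index 100, max 300) read graphically.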

[4] = tested on: Rattus norvegicus; assay: Antiinflammatory activity against carrageenan-induced foot edema in rat after peroral administration; type: functional; settings: po
In short: (§2)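 Groups of eight male Sprague-Dawley rats (150–180 g) dosed orally at the time of subplantar injection of 0.5 mg carrageenin. Paw volume difference measured before and 5 h after injection. Expressed as ED40, estimated graphically or by Litchfield–Wilcoxon probit analysis.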

[5] = tested on: Mus musculus; assay: Analgesic activity against acetic acid induced writhing test in mouse after peroral administration; type: functional
[6] = target: T2, Polyunsaturated fatty acid 5-lipoxygenase (Rattus norvegicus, UniProt P12527); assay: Inhibition of 5-lipoxygenase from rat peritoneal neutrophils in vitro
T2 sequence (P12527 whole entry): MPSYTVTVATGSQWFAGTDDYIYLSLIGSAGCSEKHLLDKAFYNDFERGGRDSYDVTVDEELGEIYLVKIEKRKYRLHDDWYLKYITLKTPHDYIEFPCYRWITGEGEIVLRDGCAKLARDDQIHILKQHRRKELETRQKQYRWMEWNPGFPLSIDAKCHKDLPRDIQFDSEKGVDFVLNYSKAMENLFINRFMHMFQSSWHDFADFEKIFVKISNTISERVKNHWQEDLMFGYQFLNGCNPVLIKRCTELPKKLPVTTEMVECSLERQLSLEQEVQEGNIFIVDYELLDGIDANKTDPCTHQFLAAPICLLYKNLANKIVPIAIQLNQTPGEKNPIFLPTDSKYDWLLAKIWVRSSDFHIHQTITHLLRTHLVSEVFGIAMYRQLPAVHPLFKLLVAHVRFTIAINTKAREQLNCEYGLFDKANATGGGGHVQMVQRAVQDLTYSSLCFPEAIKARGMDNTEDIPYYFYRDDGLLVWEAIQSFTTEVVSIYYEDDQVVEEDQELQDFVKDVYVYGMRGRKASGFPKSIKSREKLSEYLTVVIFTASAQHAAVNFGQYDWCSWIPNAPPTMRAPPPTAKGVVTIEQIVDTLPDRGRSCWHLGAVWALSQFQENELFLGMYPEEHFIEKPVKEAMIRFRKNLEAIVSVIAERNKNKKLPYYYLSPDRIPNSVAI

[7] = organism: Rattus norvegicus; assay: Antiarthritis activity against adjuvant-induced arthritis in rats; type: functional
In short: as §1

[8] = tested on: Rattus norvegicus; assay: Antiinflammatory activity against carrageenan-induced foot edema in rat after peroral administration of 25 mg/kg; IA means Inactive; type: functional, organism-based; set-up: dose 25 mg/kg
[9] = tested on: Mus musculus; assay: Analgesic activity against acetic acid induced writhing test in mouse after peroral administration of 100 mg/kg; IA=Inactive; type: functional, organism-based; set-up: dose 100 mg/kg
In short: (§3)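 Female mice (20–22 g), groups of 10, fasted 7 h; drug given orally 30 min before intraperitoneal injection of 0.2 mL 1% aqueous acetic acid. Stretching/writhing movements counted from minute 5 to 20 after irritant.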

[10] = tested on: Rattus norvegicus; assay: Antiinflammatory activity against carrageenan-induced foot edema in rat after peroral administration of 100 mg/kg; IA=Inactive; type: functional, organism-based; set-up: dose 100 mg/kg
[11] = tested on: Rattus norvegicus; assay: Antiarthritis activity against adjuvant-induced arthritis in rats after peroral administration at 15 mg/kg; IA=Inactive; type: functional, organism-based; set-up: dose 15 mg/kg
In short: as §1

[12] = tested on: Mus musculus; assay: Analgesic activity against acetic acid induced writhing test in mouse administered po at 100 mg/kg; IA=Inactive; type: functional, organism-based; set-up: dose 100 mg/kg
In short: as §3

[13] = tested on: Rattus norvegicus; assay: Antiinflammatory activity against carrageenan-induced foot edema after peroral administration in rat; type: functional; settings: po
In short: as §2

[14] = tested on: Rattus norvegicus; assay: Antiarthritis activity against adjuvant-induced arthritis in rats administered po at 10 mg/kg; IA=Inactive; type: functional, organism-based; set-up: dose 10 mg/kg
[15] = tested on: Mus musculus; assay: Analgesic activity against acetic acid induced writhing test in mouse after peroral administration at 25 mg/kg; IA=Inactive; type: functional, organism-based; set-up: dose 25 mg/kg
In short: as §3

[16] = tested on: Rattus norvegicus; assay: Antiinflammatory activity against carrageenan-induced foot edema in rat after oral administration of 20 mg/kg; IA=Inactive; type: functional, organism-based; set-up: dose 20 mg/kg
[17] = tested on: Rattus norvegicus; assay: Ulcerogenic effect after oral administration (intestinal ulcer); type: functional
In short: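 Nonfasted male rats (150–180 g) killed 24 h after oral dosing, and intestinal ulcers scored. Ulceration index = (mean degree × rats with ulcers / rats) × 100. ED100 (index 100) determined graphically.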

[18] = tested on: Mus musculus; assay: Analgesic activity against acetic acid induced writhing test in mouse after peroral administration at 100 mg/kg; IA=Inactive
[19] = tested on: Rattus norvegicus; assay: Antiarthritis activity against adjuvant-induced arthritis in rats at 25 mg/kg; IA=Inactive; type: functional, organism-based; set-up: dose 25 mg/kg
[20] = tested on: Mus musculus; assay: Analgesic activity against acetic acid induced writhing test in mouse administered peroral dose of 25 mg/kg; IA=Inactive; type: functional, organism-based; set-up: dose 25 mg/kg
In short: as §3

[21] = tested on: Rattus norvegicus; assay: Antiinflammatory activity against carrageenan-induced foot edema in rat after oral administration of 25 mg/kg; IA=Inactive; type: functional, organism-based; set-up: dose 25 mg/kg
[22] = Mus musculus, po, read-out: ED50
[23] = Rattus norvegicus, po, read-out: ED50

CCC(O)c1nc2c(C(F)(F)F)cccc2c(O)c1C(=O)Nc1nccs1 (stereo in doubt; 89)
IC50 [1]: 200 nM | ED50 [2]: 1.6 mg/kg | ED100 [3]: 12 mg/kg | ED40 [4]: 5 mg/kg | ED50 [5]: 3 mg/kg | IC50 [6]: 1100 nM | ED50 [7]: 2 mg/kg

COCc1nc2c(C(F)(F)F)cccc2c(O)c1C(=O)Nc1nccs1
ED50 [8]: inactive | ED50 [5, 22]: 25 mg/kg

Cn1ccnc1NC(=O)c1c(C(F)(F)F)nc2c(C(F)(F)F)cccc2c1O
ED50 [9]: inactive | ED50 [10]: inactive

C[C@@H](N)c1nc2c(C(F)(F)F)cccc2c(O)c1C(=O)Nc1nccs1
ED50 [11]: inactive | ED50 [5, 22]: > 100 mg/kg

CCC(=O)OC(c1nc2c(C(F)(F)F)cccc2c(O)c1C(=O)Nc1ccccn1)C(C)C (stereo unspecified)
ED50 [2, 23]: 5 mg/kg | ED50 [12]: inactive

O=C(Nc1nccs1)c1c(C(O)C2CCCCC2)nc2c(C(F)(F)F)cccc2c1O (stereo unspecified)
ED40 [13]: > 100 mg/kg | ED50 [14]: inactive | ED50 [12]: inactive

CC(Cl)(Cl)c1nc2c(C(F)(F)F)cccc2c(O)c1C(=O)Nc1nccs1
ED50 [15]: inactive

O=C(Nc1nccs1)c1c(-c2ccccc2)nc2c(C(F)(F)F)cccc2c1O
ED50 [16]: inactive | ED50 [5, 22]: 50 mg/kg

CN1C(C(=O)Nc2ccccn2)=C(O)c2ccccc2S1(=O)=O [PIROXICAM]
ED100 [17]: 20 mg/kg | ED50 [2, 23]: 0.8 mg/kg | ED100 [3]: 9 mg/kg | ED40 [4]: 8 mg/kg | ED50 [5, 22]: 3.3 mg/kg | IC50 [6]: > 100000 nM

O=C(Nc1nccs1)c1c(CO)nc2c(C(F)(F)F)cccc2c1O
ED50 [18]: inactive | ED50 [19]: inactive

CCCCC(O)c1nc2c(C(F)(F)F)cccc2c(O)c1C(=O)Nc1nccs1 (stereo unspecified)
ED40 [13]: > 100 mg/kg | ED50 [2, 23]: > 20 mg/kg | ED50 [5, 22]: ≥ 100 mg/kg

CC(C)c1ccc2nc(C(F)(F)F)c(C(=O)Nc3nccs3)c(O)c2c1
ED50 [5, 22]: > 100 mg/kg | ED50 [10]: inactive

C=Cc1nc2c(C(F)(F)F)cccc2c(O)c1C(=O)Nc1nccs1
ED50 [20]: inactive | ED50 [21]: inactive
